# In ChEMBL document CHEMBL1129431, “Derivatives of (R)- and (S)-5-fluoro-8-hydroxy-2-(dipropylamino)tetralin: synthesis and interactions with 5-HT1A receptors” (J Med Chem, 1996):
# “And” between values parts separate entries of the source, which are not always exact repeats. Equal values may be shown once.
# Legend:
# [1] = target: T1, 5-hydroxytryptamine receptor 1A (Rattus norvegicus) (UniProt P19327); experiment: Effect on 5-hydroxytryptamine 1A receptor mediated inhibition of VIP-stimulated cAMP production at dose of 1 uM; assay type: functional; details: values are per cent of control
# T1 sequence (whole entry): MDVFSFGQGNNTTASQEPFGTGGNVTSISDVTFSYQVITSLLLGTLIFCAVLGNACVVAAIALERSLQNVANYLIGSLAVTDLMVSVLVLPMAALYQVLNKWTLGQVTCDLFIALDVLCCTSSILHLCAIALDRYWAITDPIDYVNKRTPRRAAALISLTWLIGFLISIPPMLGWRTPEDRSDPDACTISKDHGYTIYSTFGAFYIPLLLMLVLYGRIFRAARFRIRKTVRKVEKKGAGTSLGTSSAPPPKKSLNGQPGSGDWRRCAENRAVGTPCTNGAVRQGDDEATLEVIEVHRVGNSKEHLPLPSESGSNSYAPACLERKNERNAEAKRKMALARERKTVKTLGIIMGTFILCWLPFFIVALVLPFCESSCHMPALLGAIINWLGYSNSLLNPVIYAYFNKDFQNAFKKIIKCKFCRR
# Method in brief: (§1)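 GH4ZD10 cells expressing rat 5-HT1A receptors were detached with EBSS plus 1 mM EDTA and resuspended to ~1×10^7 cells/mL in Ham's F10 with 0.01% ascorbic acid and 0.1 mM IBMX. After 1 h preincubation at 37 °C they were diluted to 0.8-1.5×10^6 cells/mL, then incubated 20 min at 37 °C with VIP (39 nM final) plus compound, alone or with 5-HT, in duplicate. The reaction was stopped by boiling. cAMP was measured in triplicate by protein-binding assay and expressed as % of the VIP-stimulated response.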
# [2] = target: T1, 5-hydroxytryptamine receptor 1A (Rattus norvegicus); experiment: Effect on 5-hydroxytryptamine 1A receptor mediated inhibition of VIP-stimulated cAMP production at dose of 10 uM; assay type: functional; details: values are per cent of control; method in brief: as §1
# [3] = target: T1, 5-hydroxytryptamine receptor 1A (Rattus norvegicus); experiment: Effect on 5-hydroxytryptamine 1A receptor mediated inhibition of VIP-stimulated cAMP production at dose of 0.1 uM + 1 uM 5-HT.; assay type: functional; details: values are per cent of control; method in brief: as §1
# [4] = target: T1, 5-hydroxytryptamine receptor 1A (Rattus norvegicus); experiment: Effect against 5-hydroxytryptamine 1A receptor mediated inhibition of VIP-stimulated cAMP production at 0.1 uM dose; assay type: functional; details: values are per cent of control; method in brief: as §1
# [5] = target: T1, 5-hydroxytryptamine receptor 1A (Rattus norvegicus); experiment: (§2) Effect on 5-hydroxytryptamine 1A receptor mediated inhibition of VIP-stimulated cAMP production at dose of 1 uM+ 50 uM 5-HT.; assay type: functional; details: values are per cent of control
# Method in brief: (§3)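 GH4ZD10 cells expressing rat 5-HT1A receptors, detached with EDTA-supplemented Ca/Mg-free EBSS and resuspended in Ham's F10 with 0.01% ascorbic acid and 0.1 mM IBMX. Preincubated 1 h at 37 °C, then 0.8-1.5×10^6 cells/mL incubated 20 min at 37 °C with VIP (39 nM final) plus compounds. Duplicate samples stopped by boiling. cAMP measured in triplicate by protein-binding assay. Results are given as % of the VIP-stimulated response.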
# [6] = target: T1, 5-hydroxytryptamine receptor 1A (Rattus norvegicus); experiment: Effect on 5-hydroxytryptamine 1A receptor mediated inhibition of VIP-stimulated cAMP production at dose of 50 uM; assay type: functional; details: values are per cent of control; method in brief: as §3
# [7] = target: T1, 5-hydroxytryptamine receptor 1A (Rattus norvegicus); experiment: Effect on 5-hydroxytryptamine 1A receptor mediated inhibition of VIP-stimulated cAMP production at dose of 0.05 uM; assay type: functional; details: values are per cent of control; method in brief: as §3
# [8] = target: T2, 5-hydroxytryptamine receptor 1A (Rattus norvegicus, UniProt P19327); experiment: Binding affinity against rat hippocampal 5-hydroxytryptamine 1A (5-HT1A) receptor determined using [3H]8-OH-DPAT as radioligand; assay type: tissue-based, Hippocampus
# T2 sequence (P19327 whole entry): T1 sequence (whole entry)
# [9] = target: T1, 5-hydroxytryptamine receptor 1A (Rattus norvegicus); experiment: Effect on 5-hydroxytryptamine 1A receptor mediated inhibition of VIP-stimulated cAMP production at dose of 1 uM+ 10 uM 5-HT.; assay type: functional; details: values are per cent of control; method in brief: as §1
# [10] = target: T1, 5-hydroxytryptamine receptor 1A (Rattus norvegicus); experiment: Effect on 5-hydroxytryptamine 1A receptor mediated inhibition of VIP-stimulated cAMP production at dose of 30 uM; assay type: functional; details: values are per cent of control; method in brief: as §1
# [11] = target: T1, 5-hydroxytryptamine receptor 1A (Rattus norvegicus); details: 1 uM
# [12] = target: T1, 5-hydroxytryptamine receptor 1A (Rattus norvegicus); details: 0.1 uM
# [13] = target: T1, 5-hydroxytryptamine receptor 1A (Rattus norvegicus); details: 1 uM; remark: listed apart in the source
# [14] = target: T1, 5-hydroxytryptamine receptor 1A (Rattus norvegicus); experiment: Effect on 5-hydroxytryptamine 1A receptor mediated inhibition of VIP-stimulated cAMP production at dose of 0.01 uM+ 1 uM 5-HT.; assay type: functional; details: values are per cent of control; method in brief: as §1
# [15] = target: T1, 5-hydroxytryptamine receptor 1A (Rattus norvegicus); experiment: Effect on 5-hydroxytryptamine 1A receptor-mediated inhibition of VIP-stimulated cAMP production at dose of 1 uM+ 10 uM 5-HT.; assay type: functional; details: values are per cent of control; method in brief: as §1
# [16] = target: T1, 5-hydroxytryptamine receptor 1A (Rattus norvegicus); experiment: as §2; assay type: functional; details: values are per cent of control; method in brief: as §1; remark: listed apart in the source
smiles,measurement,setting,value
CCCN(CCC)[C@@H]1CCc2c(F)ccc(O)c2C1,"response, % of control",[1],78%
same,"response, % of control",[2],61%
same,"response, % of control",[3],57%
same,"response, % of control",[4],86%
CCCN(CCCCN1C(=O)CC2(CCCC2)CC1=O)[C@@H]1CCc2c(F)ccc(C(C)=O)c2C1,"response, % of control",[1],59%
same,"response, % of control",[5],55%
same,"response, % of control",[6],48%
same,"response, % of control",[3],61%
same,"response, % of control",[7],50%
same,Ki,[8],< 0.3 nM
CCCN(CCC)[C@H]1CCc2c(F)ccc(C(C)=O)c2C1,Ki,[8],13.6 nM
CCCN(CCC)[C@@H]1CCc2cccc(O)c2C1,"response, % of control",[1],45%
same,"response, % of control",[2],47%
same,"response, % of control",[3],43%
same,"response, % of control",[4],53%
CCCN(CCC)[C@@H]1CCc2c(F)ccc(OS(=O)(=O)C(F)(F)F)c2C1 [listing 1 of 2 here],Ki,[8],18.5 nM
O=C1CC2(CCCC2)CC(=O)N1CCCCN1CCN(c2ncccn2)CC1,"response, % of control",[1],75%
same,"response, % of control",[2],73%
same,"response, % of control",[3],43%
same,"response, % of control",[4],84%
same,"response, % of control",[9],64%
CCCN(CCC)[C@@H]1CCc2c(F)ccc(-c3cccs3)c2C1 [listing 1 of 3 here],Ki,[8],35 nM
CCCN(CCC)[C@@H]1CCc2c(F)ccc(-c3cccs3)c2C1 [listing 2 of 3 here],"response, % of control",[1],93%
same,"response, % of control",[2],79%
same,"response, % of control",[3],60%
same,"response, % of control",[4],98%
same,"response, % of control",[10],61%
same,"response, % of control",[9],58%
CCCN(CCCCN1C(=O)CC2(CCCC2)CC1=O)[C@@H]1CCc2c(F)ccc(O)c2C1,"response, % of control",[1],66%
same,"response, % of control",[6],68%
same,"response, % of control",[3],68%
same,"response, % of control",[7],72%
same,Ki,[8],< 0.3 nM
CCCN(CCC)[C@@H]1CCc2c(F)ccc(C(C)=O)c2C1 [listing 1 of 2 here],"response, % of control",[5],63%
same,"response, % of control",[2],61%
same,"response, % of control",[3],60%
same,"response, % of control",[11],63%
same,"response, % of control",[12],95%
same,"response, % of control",[4],99%
same,"response, % of control",[10],62%
CCCN(CCC)[C@H]1CCc2c(F)ccc(O)c2C1,"response, % of control",[13],100%
same,"response, % of control",[2],100%
same,"response, % of control",[3],57%
same,"response, % of control",[4],94%
same,Ki,[8],24.8 nM
CCCN(CCC)[C@@H]1CCc2c(F)ccc(C(C)=O)c2C1 [listing 2 of 2 here],Ki,[8],6.9 nM
CCCN(CCC)[C@@H]1CCc2c(F)cccc2C1 [listing 1 of 3 here],"response, % of control",[1],85%
same,"response, % of control",[6],78%
same,"response, % of control",[2],81%
same,"response, % of control",[4],93% and 98%
same,"response, % of control",[14],60%
same,"response, % of control",[15],58%
CCCN(CCC)[C@@H]1CCc2c(F)cccc2C1 [listing 2 of 3 here],Ki,[8],136 nM
CCCN(CCC)[C@@H]1CCc2c(F)cccc2C1 [listing 3 of 3 here],Ki,[8],136 nM
CCCN(CCCCN1C(=O)CC2(CCCC2)CC1=O)[C@@H]1CCc2c(F)ccc(OS(=O)(=O)C(F)(F)F)c2C1,"response, % of control",[1],73%
same,"response, % of control",[5],51%
same,"response, % of control",[3],68%
same,"response, % of control",[7],98%
same,Ki,[8],0.9 nM
CCCN(CCC)[C@@H]1CCc2c(F)ccc(OS(=O)(=O)C(F)(F)F)c2C1 [listing 2 of 2 here],"response, % of control",[1],91%
same,"response, % of control",[2],61%
same,"response, % of control",[3],60%
same,"response, % of control",[4],98%
same,"response, % of control",[10],48%
same,"response, % of control",[9],52%
CCCN(CCC)[C@H]1CCc2c(F)cccc2C1 [listing 1 of 2 here],Ki,[8],250 nM
CCCN(CCC)[C@H]1CCc2c(F)cccc2C1 [listing 2 of 2 here],"response, % of control",[1],86%
same,"response, % of control",[16],73%
same,"response, % of control",[6],86%
same,"response, % of control",[3],61%
same,"response, % of control",[4],85%
CCCN(CCC)[C@@H]1CCc2c(F)ccc(-c3cccs3)c2C1 [listing 3 of 3 here],Ki,[8],35 nM
CCCN(CCC)[C@H]1CCc2c(F)ccc(OS(=O)(=O)C(F)(F)F)c2C1,Ki,[8],490 nM
CCCN(CCC)[C@H]1CCc2cccc(-c3ccco3)c2C1,Ki,[8],1.8 nM
